Measured values pooled from the literature.
Values after ≈ are worked out from the molar mass of the structure shown.

O=C1CCc2cc(-c3cccc(OC(=O)[C@H]4[C@H](c5ccccc5)[C@@H](C(=O)O)[C@H]4c4ccccc4)c3)ccc2N1 — IC50 (WI-38; cell growth or viability, MTT): 77 µM
CC(=O)O[C@H]1C(=O)[C@@]2(C)[C@H]([C@H](OC(=O)c3ccccc3)[C@]3(O)C[C@H](OC(=O)[C@H](O)[C@@H](NC(=O)c4ccccc4)c4ccccc4)C(C)=C1C3(C)C)[C@]1(OC(C)=O)CO[C@@H]1C[C@@H]2O — inhibition (HaCaT; cell growth or viability, CCK-8; 12.5 µM, 72 h): > 90%
O=C/C=C/c1ccccc1 — inhibition zone (Bacillus subtilis; microbial growth, well diffusion; MTCC121; 1000 µg/mL, 18 h): 8 mm
CC[C@H](C)C[C@H](C)CCCCCCCCC(=O)N[C@H]1C[C@@H](O)[C@@H](NCCN)NC(=O)[C@@H]2[C@@H](O)CCN2C(=O)[C@H]([C@H](O)CCN)NC(=O)[C@H]([C@H](O)[C@@H](O)c2ccc(O)cc2)NC(=O)[C@@H]2C[C@@H](O)CN2C(=O)[C@H]([C@@H](C)O)NC1=O — MFC (Nakaseomyces glabratus; microbial killing, broth dilution; ATCC15126; 48 h): 0.5 µg/mL (≈ 0.457 µM)
C#Cc1cccc(C=NNC(=O)c2ccc(Br)c(Br)c2)c1O — MFC (Cryptococcus neoformans; microbial killing): 0.12 µg/mL (≈ 0.284 µM)
N.N.[Cl][Pt][Cl] — IC50 (HaCaT; cell growth or viability, MTT; 72 h): 6.3 µM
N.N.[Cl][Pt][Cl] — IC50 (Daudi; cell growth or viability, ATP luminescence; 72 h): 0.86 µM
C#Cc1ccc(C=NNC(=O)c2cc(Br)cc(Br)c2O)c(O)c1 — MIC80 (Cryptococcus neoformans; microbial growth, broth dilution; pH 7.4): 0.03 µg/mL (≈ 0.0685 µM)
COc1cnc(OC)n2nc(NS(=O)(=O)c3c(OCC(F)F)cccc3C(F)(F)F)nc12 — inhibition (HaCaT; cell growth or viability, CCK-8; 50 µM, 72 h): 0.69%
C#Cc1ccc(C=NNC(=O)c2ccc(Br)c(O)c2)c(O)c1 — MIC80 (Cryptococcus neoformans; microbial growth, broth dilution; pH 7.4): 1 µg/mL (≈ 2.78 µM)
S=P1(C2CCCCC2)CCCCC1 — IC50 (HaCaT; cell growth or viability, MTT; 72 h): > 100 µM
C#Cc1cccc(O)c1C=NNC(=O)c1ccc(COC)cc1 — MIC80 (Cryptococcus neoformans; microbial growth, broth dilution; pH 7.4): 0.06 µg/mL (≈ 0.195 µM)
O=C1CCP(=[Se])(c2ccccc2)CC1 — IC50 (HaCaT; cell growth or viability, MTT; 72 h): > 100 µM
